This is one part of a sample in which hits are shown more often than they occur.
T cruzi inh: inhibitors of intracellular T. cruzi growth, primary screen, luminescence, NIH3T3 host cells; inhibition, % (concentration not given with the values); AID 1885, 2009; T. cruzi beta-gal in NIH3T3, 90 h; 1.4% of 300,000 active;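 active = mean inhibition across valid replicates above about 55%, limit read from the data; inconclusive = mean below that limit but half or more replicates reach it; inactive = mean below it, under half of replicates reach it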;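 note: signal also drops with host cell toxicity which is not excluded here; higher percent means less beta-gal luminescence so fewer parasites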
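compound dosing = single 50 nL compound addition per well in DMSO | material = NIH/3T3 host cells with β-galactosidase reporter T. cruzi | input = 5,000 host fibroblasts per well | timing = ≥90 h infection period, 3 h prior cell attachment | read-out basis = percent inhibition of parasite-derived β-gal signal | detection = GalScreen β-gal luminescence, detergent lysis, 60 min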
HSF-1 act: HSF-1 activators, primary screen, NIH3T3-HGL cells, MG132 stress, luminescence, single point; activation, % at 9 µM; NIH3T3-HGL HSF-1 luciferase reporter, 8 h; 100% = twice DMSO control signal; 1.7% of 300,000 active;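 active = mean replicate activation of at least 50% with a set share of replicates each reaching 50%; inconclusive = only one of those two conditions met; inactive = mean below 50% and too few replicates reaching it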
HSF1 inh: HSF1 inhibitors in luciferase reporter cells, primary screen, cell-based, NIH3T3, luminescence; NIH3T3-HGL HSE-luciferase, MG132-induced, luminescence 8 h; active compounds read low; activity change, negative = inhibition, % at 7.5 µM (by protocol); AID 2098, 2009; 0.77% of 300,000 active;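 active = more than half of replicate wells show activity change below -50%, luminescence cut by over half; inconclusive = some wells, but at most half, below -50%; inactive = no replicate well below -50%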;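 note: luciferase reports HSF-1 transcriptional activity via heat shock element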
Lmaj promast: Leishmania major promastigote growth inhibition, primary screen; 9% of 200,000 active; Leishmania major promastigotes, resazurin fluorescence viability; inhibition, % at 10 µM; in the data active = inhibition above about 50%;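 note: promastigotes grown with compound for 44 hours at 28 °C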
Hsp70 act: Hsp70 transcriptional activators, primary screen, cell-based, HeLa, Hsp70 promoter luciferase, luminescence, 10 µM; activation, % at 10 µM; 0.04% of 200,000 active; HeLa Hsp70 promoter luciferase reporter; scaled: vehicle 0, proteasome-inhibitor control 100%;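 active = activation above the mean across all tested compounds plus 3 SD, cutoff set per campaign, cut at about 5.5% in these data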
Each line names hits and unclear results; the compound was inactive in the other large screens.

COc1cc(S(=O)(=O)N(C)C2CCCCC2)c(C)cc1C	none
NC(=O)C1(N2CCCCC2)CCN(C(=S)Nc2cccc(Cl)c2)CC1	none (no result: HSF-1 act, HSF1 inh)
COc1ccc(Cn2nnnc2C(c2cc(OC)ccc2OC)N2CCC(C(N)=O)CC2)cc1 (stereo not given)	none
CCC1CCCCN1C(=O)c1cc(COc2ccc3ncccc3c2)on1 (stereo not given)	none
COC(CN(C(=O)CCl)C(C(=O)NC1CCCC(C)C1C)c1ccc(C)cc1)OC (stereo not given)	Lmaj promast 99.6
Cc1nc2nc(CNC(=O)OC(C)(C)C)nn2c(C)c1CCC(=O)Nc1ccc2c(c1)OCO2	none (no result: Lmaj promast, Hsp70 act)
COc1ccc(C(c2nnnn2Cc2ccc(F)cc2)N2CCN(c3ccccc3)CC2)cc1 (stereo not given)	Lmaj promast 74.2
C=CCn1cccc(C(=O)Nc2ccc(C)cc2)c1=O	HSF-1 act 56.2 (no result: Lmaj promast, Hsp70 act)
CC(C)(C)n1nc(-c2ccc(Cl)cc2)c2c(N)ncnc21	none
CCC(CC)C(=O)c1c[nH]c(C(=O)OC)c1	none
Cc1ccc(C)c(OCCC(=O)NCCc2ccc(F)cc2)c1	none (no result: Lmaj promast, Hsp70 act)
CCc1nnc(NC(=O)CSc2nnc(Cc3cc(=O)[nH]c(=O)[nH]3)n2-c2cccc(OC)c2)s1	none
O=C(NCCCc1nc2ccccc2[nH]1)c1cccs1	none
O=C(NCc1ccc(Cl)cc1)C1CCN(S(=O)(=O)N2CCOCC2)CC1	none
Cc1ccccc1CC1SC(N=C(N)N)=NC1=O (stereo not given)	none (no result: Lmaj promast, Hsp70 act)
CCOC(=O)C(Cc1ccccc1)NC(=O)CCc1nnc2ccc(N3CCCC3)nn12 (stereo not given)	none (no result: Lmaj promast, Hsp70 act)
CCN(CC)c1ccc(/C=N/NC(=S)NCc2ccccc2)cc1	none
C=CCN(Cc1nc(-c2ccccc2)no1)C(=O)c1ccco1	none (no result: Lmaj promast, Hsp70 act)
CCCCc1nnc(NC(=O)C2CCN(c3ncnc4sc(C)c(C)c34)CC2)s1	none (no result: Lmaj promast, Hsp70 act)
FC(F)(F)c1ccc(/C=N/N2CCN(Cc3ccccc3)CC2)cc1	Lmaj promast 54.1
CCn1nnnc1SCC(=O)Nc1nc(-c2cccs2)cs1	Lmaj promast 55
CCOC(=O)n1c(SCC(N)=O)nc2ccccc21	HSF1 inh -65.4
O=C(Nc1ccc(OC(F)F)c(Cl)c1)c1cccc(OC(F)F)c1	none
COC(=O)c1cc(S(=O)(=O)n2nc(C)c(Br)c2C)c(Cl)cc1Cl	Lmaj promast 89
COC(=O)c1ccc(/C=C/C(=O)c2ccc(OC)c(OC)c2)cc1	none
CCOC(=O)c1c(C)[nH]c(C)c1C(=O)COC(=O)c1ccc(Cl)c(S(N)(=O)=O)c1	none
Cc1cccc(-n2c(=O)[nH]c3c(C(N)=O)nc(CC(C)C)nc32)c1	Lmaj promast 50.5
COc1cccc(/C=C2\C(=O)N(c3cccc(C)c3)C(=O)c3ccccc32)c1	Lmaj promast 73
O=C1CSC(=S)N1/N=C/c1cccc(C(F)(F)F)c1	HSF-1 act 68.3 (no result: Lmaj promast, Hsp70 act)
CCOC(=O)Cc1csc(NC(=O)NC2(C(F)(F)F)Oc3cc(Cl)c(Cl)cc3O2)n1	HSF1 inh -57
CSc1ccc(CN2CCN(CCC(C)C)C(CCO)C2)cc1 (stereo not given)	Lmaj promast 78
Cc1ccc(-c2nc3cccnc3o2)cc1NC(=O)COc1ccc(C(C)(C)C)cc1	none
COc1cccc(NC(=O)CSc2nnc(-c3cc(C)n(-c4ccccc4)c3C)o2)c1	HSF1 inh -53
CCc1ccccc1NC(=O)COc1ccc2c(=O)c(Oc3cc(C)ccc3C)coc2c1	HSF-1 act 71
O=C(CCC1CCCN(C(=O)c2ccc3c(c2)OCO3)C1)NCc1ccc(F)c(F)c1 (stereo not given)	none
COc1cc(CNCCSc2nnnn2C)cc(Br)c1OCc1ccccc1F	Lmaj promast 89.6
CC1C(=O)C(C)C(c2cccc(Br)c2)NC1c1cccc(Br)c1 (stereo not given)	none (no result: Lmaj promast, Hsp70 act)
COc1ccc(NS(=O)(=O)c2ccc(N3CCCC3)c(NC(=S)Nc3ccc(SC(F)F)cc3)c2)cc1	Lmaj promast 86.5
O=C(CSc1ncnc2scc(-c3ccccc3)c12)N1CCN(c2ccccc2F)CC1	Lmaj promast 55
CCOc1ccc(S(=O)(=O)NCc2ccc(Cl)cc2)c2cccnc12	Lmaj promast 99.3
CC(C)(C)c1ccc(CN2N=Nc3ccccc3S2(=O)=O)cc1	Lmaj promast 101
O=C(CN1CCN(c2ccccn2)CC1)Nc1nc2ccccc2s1	none (no result: Lmaj promast, Hsp70 act)
COc1ccc(S(=O)(=O)N2CCCCCC2)cc1C(=O)N(C)CC(=O)Nc1cc(C)ccc1C	none (no result: Lmaj promast, Hsp70 act)

Compound activity from PubChem.
